Data set [1] is described as follows: folding enthalpy; higher = less favourable; fluorescence melt of hairpins on a sequencing array, two-state fit. To be noted: sodium 0.088 M. Put shortly:
(§1)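 On a sequenced MiSeq flow cell, library hairpins with annealed Cy3 and quencher oligos were imaged for Cy3 fluorescence in 2.5 °C steps up to 60 °C, in 50 mM Na-HEPES pH 8.0, 25 mM NaCl. Normalisation used pre-quench Cy3 and control constructs. Bootstrapped two-state fits gave melting temperature and folding enthalpy, combined by inverse variance across four replicates and with fitted temperatures raised by 9.35 °C to match UV melts.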

The nature of data set [2]: melting temperature; fluorescence melt of hairpins on a sequencing array, two-state fit, raised by 9.35 °C to match UV melts. To be noted: sodium 0.088 M. Put shortly: as §1

For the sequence GCGGACGCCCGC ((((....)))), in data set [1], the folding enthalpy was -20.1 kcal/mol. Also, in data set [2], the Tm came to 56.1 °C.
The corresponding values for GCGGACTCCCGC ((((....)))) are -32.8 kcal/mol and 53.1 °C.
On the same counts, the results for GCGGAGACCCGC ((((....)))) are -20.5 kcal/mol and 52.8 °C.
The corresponding values for GCGGAGCGAAAGCAACGC (((..((....))..))) are -20.2 kcal/mol and 66.9 °C.
As to GCGGAGCGAAAGCACGGC ((.(.((....)).).)), in data set [1], the folding enthalpy is -9.69 kcal/mol. Besides, the Tm in data set [2] stood at 45.5 °C.
The corresponding values for GCGGAGCGAAAGCCACGC (((..((....))..))) are -15.7 kcal/mol and 58.4 °C.
The corresponding values for GCGGAGCGAAAGCCCAGC ((.(.((....)).).)) are -12.1 kcal/mol and 42.5 °C.
GCGGAGCGAAAGCGCGGC ((.(.((....)).).)): the folding enthalpy in data set [1] was -15.3 kcal/mol. In addition, the Tm in data set [2] was determined as 58.6 °C.
The corresponding values for GCGGAGCGAAAGCTCTGC ((.((((....)))).)) are -35.8 kcal/mol and 68 °C.
The corresponding values for GCGGAGCGAAAGCTTTGC ((..(((....)))..)) are -14.3 kcal/mol and 45.5 °C.
The corresponding values for GCGGAGGGAAACCTTCGC (((.(((....))).))) are -46.5 kcal/mol and 56.5 °C.
For GCGGAGTCCGC ((((...)))), the folding enthalpy in data set [1] is -25.6 kcal/mol. Also, the Tm in data set [2] was determined as 52.4 °C.
On the same counts, the results for GCGGAGTCGAAAGACCGC (((..(((....)))))) are -38 kcal/mol and 53.7 °C.
On the same counts, the results for GCGGATACCCGC ((((....)))) are -24.3 kcal/mol and 54.2 °C.
In the case of GCGGATCCGAAAGGACGC (((..(((....)))))), the folding enthalpy in data set [1] is -25.6 kcal/mol. The Tm in data set [2] came out at 53.3 °C.
The corresponding values for GCGGATCGAAAGATTCGC (((.(((....))).))) are -45.9 kcal/mol and 60.8 °C.
The corresponding values for GCGGATGCCCGC ((((....)))) are -14.4 kcal/mol and 55 °C.
The corresponding values for GCGGATGGAAACGTCCGC (((((.(....).))))) are -45.9 kcal/mol and 62.6 °C.
As for GCGGATGGAAACGTCTGC ((.((.(....).)).)), in data set [1], the folding enthalpy was -28.1 kcal/mol. Also, in data set [2], the Tm stood at 44.3 °C.
On the same counts, the results for GCGGATTTCCGC ((((....)))) are -22.4 kcal/mol and 64.6 °C.
The corresponding values for GCGGCAATCCGC ((((....)))) are -21.9 kcal/mol and 52.3 °C.
Regarding GCGGCACCCGC ((((...)))), the folding enthalpy in data set [1] was -21.9 kcal/mol. Besides, the Tm in data set [2] came to 56.4 °C.
The corresponding values for GCGGCACCGAAAGGTCGC (((..(((....)))))) are -21.1 kcal/mol and 54.4 °C.
The corresponding values for GCGGCACTCCGC ((((....)))) are -25.8 kcal/mol and 57.5 °C.
On the same counts, the results for GCGGCAGACCGC ((((....)))) are -23.2 kcal/mol and 56.2 °C.
Turning to GCGGCAGGAAACCGCCAC (.(((.(....).))).), the folding enthalpy in data set [1] is -12.7 kcal/mol. Moreover, in data set [2], the Tm came out at 47.5 °C.
Regarding GCGGCATCCGC ((((...)))), the folding enthalpy in data set [1] is -17.9 kcal/mol. Further, the Tm in data set [2] came out at 54.8 °C.
On the same counts, the results for GCGGCATTCCGC ((((....)))) are -23.7 kcal/mol and 56.1 °C.
On the same counts, the results for GCGGCCAACCGC ((((....)))) are -21.6 kcal/mol and 56.2 °C.
The corresponding values for GCGGCCACGAAAGTGCGC (((..(((....)))))) are -17.4 kcal/mol and 52.7 °C.
For the sequence GCGGCCATCCGC ((((....)))), the folding enthalpy in data set [1] is -18.5 kcal/mol. The Tm in data set [2] turned out to be 60 °C.
On the same counts, the results for GCGGCCCCCGC ((((...)))) are -20.4 kcal/mol and 56.6 °C.
The corresponding values for GCGGCCCTCCGC ((((....)))) are -26.5 kcal/mol and 59.6 °C.
The corresponding values for GCGGCCGAAAGGCAACGC ((((((....)))..))) are -19.1 kcal/mol and 64.3 °C.
As to GCGGCCGAAAGGCATCGC ((((((....)))..))), the folding enthalpy in data set [1] is -23 kcal/mol. The Tm in data set [2] was determined as 53.1 °C.
With GCGGCCGAAAGGCCACGC ((((((....)))..))), the folding enthalpy in data set [1] was -13.6 kcal/mol. Also, the Tm in data set [2] was 65.1 °C.
In the case of GCGGCCGAAAGGCTCGC ((((((....))).))), in data set [1], the folding enthalpy is -23.5 kcal/mol. The Tm in data set [2] was found to be 68.8 °C.
The corresponding values for GCGGCGACCCGC ((((....)))) are -15.4 kcal/mol and 57.3 °C.

For the origin of these results see the array DNA melting data of Ke et al. (doi:10.1101/2024.01.08.574731).
